Reference: ChEMBL document CHEMBL1156634, “Synthesis of somatostatin analogues containing C-terminal adamantane and their antiproliferative properties” (2008)
Where a SMILES comes first, the peptide text is derived from it. Bridges are numbered along the chain shown (N, C = ends). [ ]: non-standard residue; d: D form.

What was measured:
Assay type in all cases: functional
SW480 [1] = test: Antiproliferative activity against human SW480 cells at 50 uM after 48 hrs by MTT assay; details: SW480, 48 h
Summary of the method: (§1)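 MTT read-out: mitochondrial dehydrogenase reduces MTT to formazan in viable cells, cells solubilized with DMSO, absorbance read at 540 nm on an ELISA reader. Cycloheximide and a reference peptide run as positive controls. Values given as % inhibition of cellular proliferation, mean ± SE.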

SW480 [2] = test: Antiproliferative activity against human SW480 cells at 25 uM after 48 hrs by MTT assay; details: SW480, 48 h; summary of the method: as §1
SW480 [3] = test: Antiproliferative activity against human SW480 cells at 10 uM after 48 hrs by MTT assay; details: SW480, 48 h; summary of the method: as §1
A-431 [4] = test: Antiproliferative activity against human A431 cells at 10 uM after 48 hrs by MTT assay; details: A-431, 48 h; summary of the method: as §1
A-431 [5] = test: Antiproliferative activity against human A431 cells at 25 uM after 48 hrs by MTT assay; details: A-431, 48 h; summary of the method: as §1
A-431 [6] = test: Antiproliferative activity against human A431 cells at 50 uM after 48 hrs by MTT assay; details: A-431, 48 h; summary of the method: as §1

Compound	inhibition at 50 µM (SW480 [1])	inhibition at 25 µM (SW480 [2])	inhibition at 10 µM (SW480 [3])	inhibition at 10 µM (A-431 [4])	inhibition at 25 µM (A-431 [5])	inhibition at 50 µM (A-431 [6])
C[C@@H]1C[C@@H]([C@H](O)CC2CC(=O)NC(=O)C2)C(=O)[C@@H](C)C1 [CYCLOHEXIMIDE]	92%	85%	68%	40%	70%	80%
N[C@@H](Cc1ccc(O)cc1)C(=O)N[C@H](Cc1c[nH]c2ccccc12)C(=O)N[C@@H](CCCCNC(=O)OCc1ccccc1)C(=O)O				0%	0%	0%
N[C@@H](Cc1ccc(O)cc1)C(=O)N[C@H](Cc1c[nH]c2ccccc12)C(=O)O				0%	8%	11%
CC(C)(C)OC(=O)N[C@@H](Cc1ccc(O)cc1)C(=O)N[C@H](Cc1c[nH]c2ccccc12)C(=O)N[C@@H](CCCCNC(=O)OCc1ccccc1)C(=O)O				0%	0%	2%
C[C@@H](O)[C@H](NC(=O)[C@@H]1CSSC[C@H](NC(=O)[C@H](N)Cc2ccccc2)C(=O)N[C@@H](Cc2ccc(O)cc2)C(=O)N[C@H](Cc2c[nH]c3ccccc23)C(=O)N[C@@H](CCCCN)C(=O)N1)C(N)=O [TT-232] (H-[dF]CY[dW]KCT-NH2; disulfide 2-6)	88%	47%	13%	50%	60%	80%
CC(C)(C)OC(=O)N[C@@H](Cc1ccc(O)cc1)C(=O)N[C@H](Cc1c[nH]c2ccccc12)C(=O)N[C@@H](CCCCNC(=O)OCc1ccccc1)C(=O)OCC1c2ccccc2-c2ccccc21				2%	7%	7%
